Screens as filed in PubChem BioAssay.
NALP1 yeast inh: NALP1 inflammasome inhibitors in reconstituted yeast, colorimetric, S. cerevisiae, triplicate retest; S. cerevisiae NALP1/ASC/caspase-1 growth, X-gal OD620, 72 h; inhibition, % at 10 µM; hit rate 0.61% among 280,000; in the data active means inhibition mostly above about 24%, no sharp cut-off; inactive means mostly below about 32%
IMP-1 inhibitor: IMP-1 metallo-beta-lactamase inhibitors, primary screen, biochemical, epi-absorbance readout, Pseudomonas aeruginosa enzyme; AID 1556, 2009; purified IMP-1, nitrocefin hydrolysis, epi-absorbance fluorescence; inhibition, % at 5.6 µM; hit rate 0.45% among 290,000; metallo-beta-lactamase IMP-1 (Pseudomonas aeruginosa);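 active means inhibition above the mean plus 3 SD of all compounds in the same screening run, cut at about 4.5% in these data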
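System: purified IMP-1 / Input: IMP-1 dispensed at 0.2 nM / Medium: 50 mM HEPES pH 7.1, 50 µM ZnSO4, 0.05% Brij 35 / Timing: 15 min enzyme–compound preincubation, then 25 min nitrocefin reaction, 25 °C / Technique: plate fluorescence quenching by hydrolysis product, ex 480/em 530 nm / Repeats: singlicate testing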
SUMO Mot1 rescue: yeast Mot1-301 growth rescue at high temperature, primary screen, SUMOylation pathway inhibitor project, S. cerevisiae, ATP luminescence, 38.5C | S. cerevisiae Mot1-301 growth rescue; percent above DMSO median, 100 means doubled | growth rescue, % at 18.8 µM | hit rate 1% among 320,000 | AID 2716, 2010;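 active means every valid replicate shows activation above 250% relative to neutral control wells; inactive means the rest, any valid replicate at or below 250%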
VIM-2 inhibitor: VIM-2 metallo-beta-lactamase inhibitors, primary screen, biochemical, epi-absorbance readout, Pseudomonas aeruginosa enzyme; purified VIM-2, nitrocefin hydrolysis, epi-absorbance fluorescence; inhibition, % at 5.6 µM; hit rate 0.89% among 290,000; AID 1527, 2009;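 active means inhibition above the mean of all tested compounds plus 3 SD, cutoff set per screening run, cut at about 7.5% in these data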;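 further: red hydrolysis product quenches plate fluorescence so inhibitors raise well fluorescence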
FID counter: compounds displacing fluorescent DNA intercalator, primary screen, artefact control for HCV NS3 helicase inhibitor project, biochemical, FID fluorescence; DNA fluorescent intercalator displacement; inhibition, % at 7.9 µM; hit rate 0.17% among 290,000; AID 1845, 2009; in the data active means inhibition above about 37%;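 further: higher means more ethidium bromide displaced from hairpin DNA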
UBC9 SUMO inh: inhibitors of in vitro SUMOylation cascade, primary screen, biochemical, HTRF, uHTS | SUMO-conjugating enzyme UBC9 (Homo sapiens), P63279 | HTRF SUMOylation assay, SAE1/SAE2 + UBC9 | inhibition, % at 35 µM | hit rate 0.36% among 290,000 | AID 2006, 2009; in the data active means inhibition above about 50%, passing the limit was not always enough; inconclusive means no clear call, values can overlap the other calls
Target sequence (P63279 whole entry, looked up): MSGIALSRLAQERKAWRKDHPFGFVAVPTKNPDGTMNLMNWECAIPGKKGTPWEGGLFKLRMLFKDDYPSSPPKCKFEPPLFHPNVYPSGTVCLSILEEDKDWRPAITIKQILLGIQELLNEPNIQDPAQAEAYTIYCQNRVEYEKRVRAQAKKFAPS
Each line names hits and unclear results; the compound was inactive in the other large screens; ! = a repeat was not active. In the library only some 2.9% were active in any assay of this set; here they are far more common.

COc1cccc(C2c3[nH]c4ccccc4c3C[C@H]3C(=O)N(c4ccccc4C(=O)NCCCN4CCOCC4)C(=O)N23)c1 (stereo partly drawn)	FID counter 45
CCNC(=O)C1CCCN1C(=O)C(CCCN=C(N)N)NC(=O)C(CC(C)C)NC(=O)C(Cc1cn(Cc2ccccc2)cn1)NC(=O)C(Cc1ccc(O)cc1)NC(=O)C(CO)NC(=O)C(Cc1c[nH]c2ccccc12)NC(=O)C(Cc1cnc[nH]1)NC(=O)C1CCC(=O)N1 (stereo not drawn)	FID counter 44
COc1cc(-c2nnc(SCC3(c4ccccc4)OCCO3)o2)cc(OC)c1OC	none
O=C(CN1CCCC1)NN=C(c1ccccc1)c1ccccc1	SUMO Mot1 rescue 392
CCCOC(=O)c1cc(=O)[nH]c2ccccc12	IMP-1 inhibitor 4.5
O=C(CN1C(=O)NC2(CCCC2)C1=O)Nc1cc(Cl)ccc1Oc1ccccc1	none (no result: NALP1 yeast inh, IMP-1 inhibitor, VIM-2 inhibitor, FID counter, UBC9 SUMO inh)
CCN(Cc1ccccc1)Cc1ccc(OCc2ccccc2)cc1	NALP1 yeast inh 38
COc1ccccc1CNC(=O)[C@H](C)NC(=O)C1CCN(C(=O)[C@@H](N)CCSC)CC1	none
CCOc1c(S(=O)(=O)N2CCCC2)ccc(Cl)c1Cl	NALP1 yeast inh 41
CCC(=O)OCCNc1cc(SCCC(=O)OC)c2nonc2c1[N+](=O)[O-]	UBC9 SUMO inh 63
Cc1cccc(/C=C/C(=O)c2ccc(NC3=NCCCS3)cc2)c1	NALP1 yeast inh 61.9
O=C(NCCN1CCNC1=O)C1CCC(=O)N(CCc2ccc(Cl)cc2)C1 (stereo not drawn)	none (no result: SUMO Mot1 rescue)
CCCCCC1CCC(C(=O)O)CC1 (stereo not drawn)	NALP1 yeast inh 27
COc1ccc(CCNC(=O)CCSCc2ccccc2F)cc1OC	SUMO Mot1 rescue 263.3
CCOC(=O)C1=C(C)Nc2sc(C(=O)c3ccc(C)cc3)c(N)c2C1c1ccc(C(=O)OC)cc1 (stereo not drawn)	VIM-2 inhibitor 7.8
Cc1cccc(NC(=S)N2CCN(c3ccccn3)CC2)c1	none
COc1ccc(Cl)cc1C(=O)OCC(=O)NC(=O)c1cccn1C	VIM-2 inhibitor 11
COc1ccc(CNC(=O)[C@@H](C)NC(=O)C2CCN(C(=O)[C@@H](N)CCSC)CC2)cc1	SUMO Mot1 rescue 612
CN(C)CCCn1c(N)c(C#N)c2nc3ccccc3nc21	UBC9 SUMO inh 103 (no result: NALP1 yeast inh)
CC(C)C(NC(=O)c1ccc(C(C)(C)C)cc1)C(=O)Nc1cccc(S(N)(=O)=O)c1 (stereo not drawn)	none
NC1=CC(=O)c2cccc3cccc1c23	IMP-1 inhibitor 14.3
O=C(CNS(=O)(=O)c1ccc(F)cc1)Nc1ccccc1	none
O=C(CNc1ccccc1)Nc1ccc(F)cc1	NALP1 yeast inh 28
CCOc1ccc(S(=O)(=O)Nc2cc(SCC(=O)O)c(O)c3ccccc23)cc1	VIM-2 inhibitor 10, UBC9 SUMO inh 75
Cc1cc(C)n(CC(=O)n2c3c(c4ccccc42)CCCC3)n1	VIM-2 inhibitor 10.3
O=C(O)c1cccc(N/N=C/c2cc(Br)cc(Br)c2O)c1	none
CNC(=S)NNC(=O)c1cccn(Cc2ccc(Cl)cc2Cl)c1=O	SUMO Mot1 rescue 335.9
COc1ccc(S(=O)(=O)Nc2cc3c(C(C)=O)c(C)oc3c3ccccc23)cc1	none
CCOC(=O)c1cc(=O)[nH]c2ccccc12	none (no result: SUMO Mot1 rescue)
N=c1n(CCN2CCCC2)c2ccccc2n1CC(O)c1ccc(Cl)c(Cl)c1 (stereo not drawn)	FID counter 48.3
CC(C)(CO)NC(=O)C(Cc1ccccc1)N1C(=O)c2ccccc2C1=O (stereo not drawn)	none
COc1ccc(CCNC(=O)c2nc3ncccn3n2)cc1OC	none
COc1ccc(NC(=O)NC2(C(=O)N3CCOCC3)CCCCC2)cc1	none
O=C(CN1C(=O)c2ccccc2S1(=O)=O)NCc1c(F)cccc1F	none (no result: NALP1 yeast inh, IMP-1 inhibitor, VIM-2 inhibitor, FID counter, UBC9 SUMO inh)
CCCCC(O)(c1ccc(CC)cc1)C(CN1CCOCC1)c1ccccc1 (stereo not drawn)	none
O=C(Nc1ccccc1Cl)NC1(C(=O)N2CCC(O)CC2)CCCCC1	none
Cc1ccc(NC(=O)CN(C)C(=O)C(Sc2ccccc2)c2ccccc2)cc1 (stereo not drawn)	none (no result: NALP1 yeast inh, IMP-1 inhibitor, VIM-2 inhibitor, FID counter, UBC9 SUMO inh)
O=C(/C=C/c1ccccc1[N+](=O)[O-])NC1CCCC1	none
COc1ccc(-c2cc3c(=O)n(CC(=O)NCCCN4CCC(N5CCCCC5)CC4)ncn3n2)cc1	FID counter 40
CCc1nc2ccc(C(=O)NCCCN3CCN(c4ccc(F)cc4)CC3)cc2nc1CC	none
CCc1nnc(NC(=O)CSc2nnc(Cc3ccccc3)n2Cc2ccccc2)s1	none
C=CCc1cc(/C=C/c2nc(O)c([N+](=O)[O-])c(=O)[nH]2)cc(OC)c1O	SUMO Mot1 rescue 523.3
CC(C)(C)c1ccc(OCCCC(=O)NC2=NCCS2)cc1	NALP1 yeast inh 36.1 (no result: SUMO Mot1 rescue)
COc1ccc(Cl)cc1NC(=O)C/C(C)=N/NC(=O)c1ccc(O)cc1	none
Cc1ccc(S(=O)(=O)NC(=O)Nc2ccc(F)cc2)cc1	none
Cc1ccc2c(=O)n3c(nc2c1)C(Cc1ccccc1)NC(=O)c1ccc(Cl)cc1-3 (stereo not drawn)	none (no result: NALP1 yeast inh, IMP-1 inhibitor, VIM-2 inhibitor, FID counter, UBC9 SUMO inh)
Cc1cc(C(=O)Nc2ccc(C#N)cc2)on1	none
CCCCSc1ncnc2[nH]ncc12	none
COc1ccc(Cl)cc1S(=O)(=O)N(C)CC(=O)NCCCn1ccnc1	none
COc1ccc(-c2nn3c(-c4ccncc4)nnc3s2)cc1OC	VIM-2 inhibitor 10.3 (no result: NALP1 yeast inh, SUMO Mot1 rescue, UBC9 SUMO inh)
C[n+]1ccccc1/C=C/c1cc(Br)ccc1O	IMP-1 inhibitor 16
C=CCN1c2ccccc2[C@]23C[C@@H](C(=O)OC)N(C(=O)NCCC)C2=NC(C(=O)OC)=C(C(=O)OC)[C@H]13	none (no result: IMP-1 inhibitor, VIM-2 inhibitor, FID counter)
NC(=O)c1cc(-c2csc(NCCc3ccccc3)n2)ccc1O	IMP-1 inhibitor 5.0
CCN(c1ccc(NC(=O)COC(=O)c2ccc(S(=O)(=O)N3CCCC3)cc2)cc1)C(C)C	none
CCC(=O)Nc1ccc(N2CCN(Cc3ccccc3)CC2)cc1	none
Clc1ccc(CSc2nnc([C@@H]3CCCN3)o2)cc1Cl	none
O=C(CCCOc1ccccc1)N1CCCCC1	NALP1 yeast inh 32.6
CC(=O)Nc1ccc(N2C(=O)CSC2c2ccccc2)cc1 (stereo not drawn)	IMP-1 inhibitor 4.8
C/C(=N\Nc1ccc([N+](=O)[O-])cc1)c1ccc(O)cc1	SUMO Mot1 rescue 337.2
COc1ccc(CNC(=O)CSc2nnc(C(F)(F)F)n2C)cc1	none
O=C(c1ccccc1)c1ccc2nc(-c3ccco3)c(-c3ccco3)nc2c1	UBC9 SUMO inh 95.3
CCN(CC)CC(C(=O)N(CC)CC)P(=O)(c1ccccc1)c1ccccc1 (stereo not drawn)	NALP1 yeast inh 42
N#Cc1c(NC(=O)CSc2ncnc3sccc23)oc(-c2ccco2)c1-c1ccco1	IMP-1 inhibitor 7.0 (no result: UBC9 SUMO inh)
O=C1NC(=O)C(c2ccccc2)(c2ccccc2)N1	SUMO Mot1 rescue 332!
